# Results taken from ChEMBL document CHEMBL4033794, “Discovery of Trifluoromethyl Glycol Carbamates as Potent and Selective Covalent Monoacylglycerol Lipase (MAGL) Inhibitors for Treatment of Neuroinflammation” (J Med Chem, 2018).
# Calls of active or inactive are those of the source. The rule behind the calls is not given here.
# What was measured:
# [1] = target: T1, Fatty-acid amide hydrolase 1 (Homo sapiens, UniProt O00519); experiment: Inhibition of recombinant human FAAH using fluorogenic arachidonoyl-AMC as substrate preincubated for 30 mins followed by substrate addition measured after 60 mins by fluorescence based assay
# T1 sequence (O00519 whole entry): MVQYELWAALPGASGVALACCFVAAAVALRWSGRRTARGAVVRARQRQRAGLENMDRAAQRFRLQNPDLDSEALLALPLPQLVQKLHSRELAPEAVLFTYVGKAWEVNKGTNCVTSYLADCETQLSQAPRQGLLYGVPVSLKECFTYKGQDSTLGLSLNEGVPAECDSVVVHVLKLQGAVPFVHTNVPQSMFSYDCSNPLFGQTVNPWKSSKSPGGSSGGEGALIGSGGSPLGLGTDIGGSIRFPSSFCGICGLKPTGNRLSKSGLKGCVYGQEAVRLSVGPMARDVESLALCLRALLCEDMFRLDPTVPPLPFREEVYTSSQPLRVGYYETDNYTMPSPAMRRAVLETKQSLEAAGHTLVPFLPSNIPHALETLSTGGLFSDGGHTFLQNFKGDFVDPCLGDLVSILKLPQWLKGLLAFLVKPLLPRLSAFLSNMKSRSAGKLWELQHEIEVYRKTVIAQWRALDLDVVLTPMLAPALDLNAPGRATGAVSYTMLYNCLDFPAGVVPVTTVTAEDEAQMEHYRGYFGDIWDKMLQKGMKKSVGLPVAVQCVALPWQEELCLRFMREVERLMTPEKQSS
# Method in brief: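 Human recombinant FAAH (0.0125 U final) in 50 mM Tris pH 9.0, 1 mM EDTA, preincubated 30 min at room temperature with compound (30 μM to 0.3 nM final); arachidonoyl-AMC 5 μM added, 60 min reaction, read Ex/Em 355/460. Inhibition vs no-compound and full-inhibition controls; four-parameter fit; geometric mean of ≥3 experiments.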
# [2] = Lipophilicity, log D of the compound by HPLC analysis; format: physicochemical
# Method in brief: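 LogD determined by an HPLC-based (eLogD) method.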
# Monoglyceride lipase = target: T2, Monoglyceride lipase (Homo sapiens, UniProt Q99685); experiment: Inhibition of recombinant human MAGL using fluorogenic-7HCA as substrate preincubated for 30 mins followed by substrate addition measured after 60 mins by fluorescence based assay
# T2 sequence (Q99685 whole entry): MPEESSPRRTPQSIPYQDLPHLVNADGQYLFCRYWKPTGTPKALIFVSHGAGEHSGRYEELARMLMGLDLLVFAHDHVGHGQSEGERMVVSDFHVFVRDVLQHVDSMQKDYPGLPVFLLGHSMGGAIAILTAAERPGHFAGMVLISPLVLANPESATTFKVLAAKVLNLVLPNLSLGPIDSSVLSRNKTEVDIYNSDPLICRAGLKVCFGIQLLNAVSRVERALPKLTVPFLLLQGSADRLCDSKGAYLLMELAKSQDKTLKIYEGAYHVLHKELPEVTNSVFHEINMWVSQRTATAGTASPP
# [3] = target: T3, Monoglyceride lipase (Homo sapiens) (UniProt Q99685); experiment: Inhibition of recombinant human MAGL assessed as Kintact to Ki ratio using fluorogenic-7HCA as substrate measured after 60 mins by fluorescence based assay
# T3 sequence (whole entry): T2 sequence (Q99685 whole entry)
# Method in brief: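 Same MAGL fluorogenic setup (88 pM enzyme, 5 μM 7-HCA, HEPES pH 7.4 buffer) but substrate added immediately without preincubation; fluorescence read every minute to obtain progress curves across decreasing inhibitor concentrations; kobs derived per concentration and kinact/KI taken from plot of kobs versus concentration.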
# [4] = Intrinsic clearance in human liver microsomes; format: ADME, microsome; settings: read-out: CLH
# Method in brief: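 Substrate depletion in human liver microsomes; intrinsic clearance scaled to mL/min/kg.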
# Homo sapiens = species: Homo sapiens; experiment: Selectivity ratio of IC50 for recombinant human FAAH to IC50 for recombinant human MAGL
# [5] = Kinetic solubility of the compound at pH 7.4; format: physicochemical; settings: buffer, read-out: Kinetic_solubility
# [6] = target: T4, CES1 (liver carboxylesterase 1) (Homo sapiens, UniProt P23141); experiment: (§1) Inhibition of human CES1 at 10 uM
# T4 sequence (P23141 whole entry): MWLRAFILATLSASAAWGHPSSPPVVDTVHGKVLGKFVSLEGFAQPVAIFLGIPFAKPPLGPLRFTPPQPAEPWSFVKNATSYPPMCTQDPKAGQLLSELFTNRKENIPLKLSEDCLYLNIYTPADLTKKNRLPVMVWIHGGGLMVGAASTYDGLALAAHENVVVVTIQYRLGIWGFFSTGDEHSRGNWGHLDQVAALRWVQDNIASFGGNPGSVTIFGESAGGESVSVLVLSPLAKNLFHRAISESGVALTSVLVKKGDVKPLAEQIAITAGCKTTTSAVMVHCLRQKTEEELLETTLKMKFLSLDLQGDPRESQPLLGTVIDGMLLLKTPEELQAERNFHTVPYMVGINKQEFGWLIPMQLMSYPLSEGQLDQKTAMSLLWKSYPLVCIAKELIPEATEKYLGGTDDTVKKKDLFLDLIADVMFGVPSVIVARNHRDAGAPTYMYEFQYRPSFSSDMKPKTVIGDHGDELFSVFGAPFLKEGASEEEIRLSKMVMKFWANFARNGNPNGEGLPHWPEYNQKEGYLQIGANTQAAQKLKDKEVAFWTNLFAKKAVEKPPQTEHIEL
# Method in brief: (§2)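 Panel of 42 human serine hydrolases, each exposed to inhibitor at 10 µM; activity expressed as percent inhibition.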
# [7] = target: T5, Monoacylglycerol lipase ABHD6 (Homo sapiens) (UniProt Q9BV23); experiment: Inhibition of human ABHD6 at 10 uM; method in brief: as §2
# T5 sequence (whole entry): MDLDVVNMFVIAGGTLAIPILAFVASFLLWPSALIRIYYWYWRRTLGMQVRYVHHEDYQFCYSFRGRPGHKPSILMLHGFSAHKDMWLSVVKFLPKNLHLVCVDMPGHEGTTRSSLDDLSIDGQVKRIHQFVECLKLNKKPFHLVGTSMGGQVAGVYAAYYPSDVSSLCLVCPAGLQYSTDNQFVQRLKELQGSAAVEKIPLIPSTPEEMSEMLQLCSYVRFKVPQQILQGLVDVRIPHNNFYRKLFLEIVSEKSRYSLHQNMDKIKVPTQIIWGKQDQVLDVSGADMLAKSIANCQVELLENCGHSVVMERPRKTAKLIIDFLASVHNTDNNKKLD
# [8] = Lipophilicity, log D of the compound at pH 7.4 by shake flask method; format: physicochemical; settings: buffer
# Liver carboxylesterase 1 = target: T6, Liver carboxylesterase 1 (Homo sapiens, UniProt P23141); experiment: as §1; settings: 10 µM; method in brief: as §2
# T6 sequence (P23141 whole entry): T4 sequence (P23141 whole entry)
# Cocaine esterase = target: T7, Cocaine esterase (Homo sapiens, UniProt O00748); experiment: Inhibition of human CES2 at 10 uM; method in brief: as §2
# T7 sequence (O00748 whole entry): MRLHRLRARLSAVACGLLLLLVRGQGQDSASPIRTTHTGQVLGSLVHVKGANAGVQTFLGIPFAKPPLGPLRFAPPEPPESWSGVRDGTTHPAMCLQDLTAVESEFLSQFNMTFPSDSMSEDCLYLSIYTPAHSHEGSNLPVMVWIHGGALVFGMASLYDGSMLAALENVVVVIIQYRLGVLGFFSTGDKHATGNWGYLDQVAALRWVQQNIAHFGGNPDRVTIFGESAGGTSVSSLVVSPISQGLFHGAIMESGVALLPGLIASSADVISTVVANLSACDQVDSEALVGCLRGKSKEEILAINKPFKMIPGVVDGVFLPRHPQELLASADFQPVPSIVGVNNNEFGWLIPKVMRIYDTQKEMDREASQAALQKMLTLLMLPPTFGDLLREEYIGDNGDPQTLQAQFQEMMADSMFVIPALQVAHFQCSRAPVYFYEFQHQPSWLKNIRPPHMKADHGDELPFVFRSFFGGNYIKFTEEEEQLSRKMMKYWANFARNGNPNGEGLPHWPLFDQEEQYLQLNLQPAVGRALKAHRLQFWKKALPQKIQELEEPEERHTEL
# [9] = target: T8, Fatty-acid amide hydrolase 1 (Homo sapiens) (UniProt O00519); experiment: Inhibition of human FAAH at 10 uM; method in brief: as §2
# T8 sequence (whole entry): T1 sequence (O00519 whole entry)
# [10] = target: T9, Fatty-acid amide hydrolase 2 (Homo sapiens) (UniProt Q6GMR7); experiment: Inhibition of human FAAH2 at 10 uM; method in brief: as §2
# T9 sequence (whole entry): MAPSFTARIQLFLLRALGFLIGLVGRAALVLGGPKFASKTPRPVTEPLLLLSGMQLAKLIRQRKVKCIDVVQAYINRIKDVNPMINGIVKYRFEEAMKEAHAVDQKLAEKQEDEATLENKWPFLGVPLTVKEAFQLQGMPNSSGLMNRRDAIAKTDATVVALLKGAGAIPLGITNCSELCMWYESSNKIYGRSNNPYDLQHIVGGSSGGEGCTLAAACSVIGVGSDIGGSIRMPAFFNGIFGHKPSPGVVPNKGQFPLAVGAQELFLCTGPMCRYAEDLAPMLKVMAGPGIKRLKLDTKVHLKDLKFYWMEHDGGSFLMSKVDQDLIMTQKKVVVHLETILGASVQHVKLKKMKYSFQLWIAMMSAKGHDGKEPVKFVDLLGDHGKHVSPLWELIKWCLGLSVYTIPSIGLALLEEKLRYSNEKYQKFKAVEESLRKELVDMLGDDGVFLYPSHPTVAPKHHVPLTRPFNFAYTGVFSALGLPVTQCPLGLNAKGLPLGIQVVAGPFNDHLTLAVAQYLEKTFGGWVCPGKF
SMILES,IC50 [1],logD [2],IC50 (Monoglyceride lipase),Ratio [3],other results
O=C(Oc1ccc([N+](=O)[O-])cc1)N1CCC(C(O)(c2ccc3c(c2)OCO3)c2ccc3c(c2)OCO3)CC1,> 11000 nM,5.1,–,–,–
O=C(OC(CO)C(F)(F)F)N1C[C@@H]2[C@H](C1)[C@H]2c1ccn(-c2ccc(F)cc2)n1 (some centres not stated),14000 nM,3.9,6 nM,–,–
O=C(OC[C@@H](O)C(F)(F)F)N1C[C@@H]2[C@H](C1)[C@H]2c1ccn(-c2ccc(F)cc2)n1,> 30000 nM,4,132 nM,244 M⁻¹ s⁻¹,CLint scaled [4]: 9.4 mL/min/kg
O=C(O[C@@H](CO)C(F)(F)F)N1C[C@@H]2[C@H](C1)[C@H]2c1ccn(-c2ccc(F)cc2)n1,26000 nM,3.9,890 nM,–,CLint scaled [4]: < 8 mL/min/kg
O=C(OC(C(F)(F)F)C(F)(F)F)N1C[C@@H]2[C@H](C1)[C@H]2c1ccn(-c2ccc(F)cc2)n1,4300 nM,5.6,1 to 1.4 nM,41700 M⁻¹ s⁻¹,Ratio IC50 (Homo sapiens): 3000 to 4300; solubility kinetic [5]: < 1 µM; inhibition at 10 µM [6]: 58%; inhibition [7]: 95%
CC(OC(=O)N1C[C@@H]2[C@H](C1)[C@H]2c1ccn(-c2ccc(F)cc2)n1)C(F)(F)F (some centres not stated),> 23000 nM,4.8,242 nM,–,Ratio IC50 (Homo sapiens): > 95
O=C(O[C@H](CCO)C(F)(F)F)N1C[C@@H]2[C@H](C1)[C@H]2c1ccn(-c2ccc(F)cc2)n1,> 12000 nM,4.2,582 nM,4570 M⁻¹ s⁻¹,CLint scaled [4]: < 12 mL/min/kg

# These reach a lower IC50 [1]. Values come first.
IC50 [1],logD [2],IC50 (Monoglyceride lipase),Ratio [3],SMILES,other results
3600 nM,–,46 nM,156 M⁻¹ s⁻¹,O=C(ON1C(=O)CCC1=O)N1C[C@@H]2[C@H](C1)[C@H]2c1ccn(-c2ccc(F)cc2)n1,logD [8]: 2.6; inhibition (INH) (Liver carboxylesterase 1): Not Active; inhibition [7]: inactive; inhibition (INH) (Cocaine esterase): Not Active; inhibition [9]: inactive; inhibition [10]: inactive
1940 nM,4.2,354 nM,110 M⁻¹ s⁻¹,COC[C@@H](OC(=O)N1C[C@@H]2[C@H](C1)[C@H]2c1ccn(-c2ccc(F)cc2)n1)C(F)(F)F,–
1900 nM,4.3,26 nM,1580 M⁻¹ s⁻¹,O=C(O[C@H](CF)C(F)(F)F)N1C[C@@H]2[C@H](C1)[C@H]2c1ccn(-c2ccc(F)cc2)n1,Ratio IC50 (Homo sapiens): 73
970 nM,4.2,445 nM,103 M⁻¹ s⁻¹,O=C(OCC(F)(F)F)N1C[C@@H]2[C@H](C1)[C@H]2c1ccn(-c2ccc(F)cc2)n1,–
18 nM,–,24 nM,2880 M⁻¹ s⁻¹,O=C(Oc1ccc([N+](=O)[O-])cc1)N1C[C@@H]2[C@H](C1)[C@H]2c1ccn(-c2ccc(F)cc2)n1,logD [8]: 4.2
